PHOSPHO1 block – blocks human PHOSPHO1 phosphatase activity | Q8TCT1 | actives 1.1% (n = 290,000) | AID 1565 | recombinant PHOSPHO1, absorbance phosphatase assay | inhibition, % at 13.3 µM; in the data active = inhibition above about 60%
Target sequence (Q8TCT1 whole entry, looked up): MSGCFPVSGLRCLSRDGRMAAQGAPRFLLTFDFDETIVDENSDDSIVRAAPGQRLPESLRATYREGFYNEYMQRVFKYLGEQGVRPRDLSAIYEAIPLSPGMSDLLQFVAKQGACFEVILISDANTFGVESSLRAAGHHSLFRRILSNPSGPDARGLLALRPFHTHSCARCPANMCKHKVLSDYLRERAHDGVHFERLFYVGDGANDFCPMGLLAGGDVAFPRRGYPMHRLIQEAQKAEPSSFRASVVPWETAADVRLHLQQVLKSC
ABCG2 inh – inhibitors of human ABCG2 transporter, ABCB1 counter-screen; actives 0.1% (n = 190,000); inhibition, % at 6.6 µM; IgMXP3 cells, JC-1 efflux, flow cytometry; Q9UNQ0;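 active = inhibition above 80%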;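 note: 0% = DMSO and 100% = nicardipine control wells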
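Read-out basis: Efflux inhibition in percent versus controls | Test system: ABCG2 IgMXP3 and barcoded ABCB1 CCRF-Adr cell mix | Quantity: 3 million cells/mL in well | Schedule: 10 min at 25 °C | Control set: Nicardipine as high control, DMSO as low control | Reagent: JC-1 as fluorescent efflux pump substrate | Signal: Flow cytometry of retained JC-1 fluorescence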
PKD1 inh – inhibitors of human PKD1 kinase | PKD1 kinase fluorescence polarization assay | inhibition, % (concentration not given with the values) | actives 0.056% (n = 200,000); in the data active = inhibition above about 50%
HSV replic up – increases HSV replication in cells | HSV replication augmentation in cells, fold increase | maximum fold increase | actives 0.005% (n = 220,000) | AID 1956; in the data active = maximum fold increase above about 1.5; inconclusive = no clear call, values can overlap the other calls; tested in PC3 cells
ABCB1 inh – blocks JC-1 efflux by human ABCB1 transporter. CCRF-Adr cells, flow cytometry. inhibition, % at 6.6 µM. actives 0.067% (n = 190,000). AID 1326; in the data active = inhibition above about 40%;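 note: 0% = vehicle and 100% = reference inhibitor; higher value means more JC-1 retained so stronger ABCB1 efflux block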
NCF1 inh – p47phox (human) inhibition. p47phox/p22phox peptide binding, fluorescence polarization, 2 h. actives 0.53% (n = 220,000). inhibition, % at 24.7 µM. P14598;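 active = inhibition above about 30%, limit read from the data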;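 note: 0% = p47phox with labelled peptide and 100% = labelled peptide alone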
Target sequence (P14598 whole entry, looked up): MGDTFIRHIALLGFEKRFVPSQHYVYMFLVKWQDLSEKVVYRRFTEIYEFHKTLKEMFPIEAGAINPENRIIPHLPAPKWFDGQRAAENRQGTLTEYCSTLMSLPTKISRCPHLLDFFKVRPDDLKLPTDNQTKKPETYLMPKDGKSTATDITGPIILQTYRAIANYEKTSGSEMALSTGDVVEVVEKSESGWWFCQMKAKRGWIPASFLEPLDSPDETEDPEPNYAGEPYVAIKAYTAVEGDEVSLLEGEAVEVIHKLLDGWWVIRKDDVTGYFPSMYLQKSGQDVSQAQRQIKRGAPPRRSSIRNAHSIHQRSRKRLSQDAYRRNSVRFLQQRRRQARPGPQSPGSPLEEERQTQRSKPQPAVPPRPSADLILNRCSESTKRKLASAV
The depositor's hits bear a star; i = inactive; ? = inconclusive; / = not tested or not shown. Hits are enriched below; roughly 1.6% of the tested compounds scored in any of these assays.

SMILES | PHOSPHO1 block | ABCG2 inh | PKD1 inh | HSV replic up | ABCB1 inh | NCF1 inh
COc1ccc(S(=O)(=O)N2CCCC(C(=O)NC3CC3)C2)cc1Cl (stereo not drawn) | 36.0 | / | / | / | / | /
CCCCCCC(=O)Nc1nc(C)c(-c2csc(Nc3ccccc3OC)n2)s1 | 79.2* | -2.1 | 13.1 | i | -0.8 | -33.3
Cc1c(NC(=S)N/C(=N/S(=O)(=O)c2ccccc2)c2ccccc2)c(=O)n(-c2ccccc2)n1C | 8.1 | / | / | i | / | -9.4
Cc1ccccc1N(C(=O)CCC(=O)Nc1ccccn1)C(C(=O)NC(C)C)c1ccc(F)cc1 (stereo not drawn) | 8.7 | / | / | / | / | /
Nc1cc(=O)[nH]c(SCc2ccc(Cl)cc2Cl)n1 | 31.3 | / | / | / | / | /
Cc1c(NC(=S)N/C(=N/S(=O)(=O)c2ccc(Cl)cc2)c2ccccc2)c(=O)n(-c2ccccc2)n1C | 82.7* | / | / | i | / | -5.0
O=C(Nc1ccccc1)O[C@@H]1C[C@H]2CCC(=O)N3CC[C@@H](C1)[C@@H]23 | -13.0 | / | / | / | / | /
CC(C)N(Cc1nc(-c2ccccc2)no1)C(=O)c1ccc(Cl)cc1 | -6.8 | 0.6 | -7.3 | i | -0.6 | 58.7*
COc1ccccc1Nc1nc(N)nc(CCl)n1 | 15.9 | / | / | i | / | -3.8
Cc1cccnc1NC(=O)c1csnn1 | -26.9 | / | / | i | / | -2.5
Cc1ccccc1NC(=O)C(C)c1cccc(C(=O)c2ccccc2)c1 (stereo not drawn) | -6.8 | 15.1 | 0.7 | i | -0.3 | -11.1
CCOc1cc(CNS(=O)(=O)c2ccc3c(c2)CC(=O)N3C)cc(OCC)c1OCC | 64.9* | / | / | / | / | /
CCn1cc(C(=O)O)c(=O)c2cc(Br)ccc21 | -15.3 | 0.2 | -5.0 | i | 0.1 | -9.8
Cn1c(SCC(=O)NCc2ccco2)nnc1-c1ccccc1 | 2.9 | 8.1 | -4.6 | i | 1.3 | -0.6
O=c1[nH][nH]c(C(F)(F)F)c1C=Nc1ccccc1Cl | -18.6 | 3.4 | -3.4 | i | 1.0 | -1.0
CCN1CCN(C(=O)CS(=O)(=O)Cc2nc(-c3cccc(OC)c3)oc2C)CC1 | 7.9 | / | / | / | / | /
O=C(Nc1ccccc1)N1CCN(CCc2ccccc2)CC1 | 21.3 | 3.7 | 1.8 | i | 1.1 | -8.4
Cc1nc(S(=O)(=O)Nc2ccccc2C(=O)NCC2CC2)cn1C | 62.7* | / | / | i | / | -8.0
O=C(Nc1cccnc1)NC1CCCCC1 | 68.5* | 4.4 | -3.1 | i | 0.3 | -3.9
COc1ccc(OCC(=O)Nc2ccncc2)cc1 | 24.8 | / | / | i | / | -17.7
O=C1c2ccc3c4c(ccc(c24)C(=O)N1CCCCO)C(=O)N(CCCCO)C3=O | 9.1 | 11.2 | 0.6 | i | 1.6 | 61.8*
CCn1c(-c2ccco2)n[nH]c1=S | 41.4 | -2.4 | 1.9 | i | -0.8 | -6.8
COc1ccc(C(=O)C[n+]2ccc(N(C)C)cc2)cc1 | 23.9 | / | / | i | / | -8.3
CCOC(=O)N1CCc2c(sc3ncn(C)c(=O)c23)C1 | 12.9 | / | / | i | / | -11.0
Cc1cc(NC(=O)CSc2nnc(C3COc4ccccc4O3)n2N)no1 (stereo not drawn) | / | / | / | i | / | 44.0*
SMILES | PHOSPHO1 block | ABCG2 inh | PKD1 inh | HSV replic up | ABCB1 inh | NCF1 inh
Cc1ccc(S(=O)(=O)/N=C2/C=C(Sc3ncn[nH]3)C(=O)c3ccccc32)cc1 | 73.1* | -3.1 | -10.1 | i | -0.4 | 52.9*
COc1ccc(-c2nnc(SCC(=O)NCc3ccco3)o2)cc1 | -42.5 | 65.1 | -2.2 | i | -0.5 | 5.2
CCOC(=O)c1c2n(c3ccc(OC(C)=O)cc13)CCC2 | -9.2 | 2.1 | 6.3 | i | 0.1 | 38.3*
Nc1c(C(=O)NCc2cccnc2)sc(=S)n1-c1ccccc1 | 95.5* | 0.2 | -12.2 | i | 0.1 | -10.2
Cc1cc(C)c(C)c(C(=O)CSc2nnc(C)c(=O)[nH]2)c1C | 88.6* | -6.6 | -0.4 | i | -4.7 | -2.0
Cc1ccccc1OCc1nnc(SCC(=O)NCc2ccccc2)n1C | 48.3 | 2.5 | -2.8 | i | 1.3 | -24.4
COc1ccc(OC)c(-n2c(-c3ccccc3)n[nH]c2=S)c1 | 102.0* | -2.1 | -0.9 | i | -0.7 | -2.5
COc1cc(NC(=O)c2noc(C)c2[N+](=O)[O-])c(OC)cc1Cl | 63.6* | / | / | / | / | /
Cc1cccc(C2c3[nH]c4ccccc4c3CCN2C(=O)c2cc(C(C)C)nc(N)n2)n1 (stereo not drawn) | 68.4* | 2.7 | -8.6 | i | 1.1 | 0.3
Cc1c(-n2c(-c3ccccc3)nc3ccccc3c2=O)c(=O)n(-c2ccccc2)n1C | 60.0* | -1.4 | -0.7 | i | -0.6 | -5.2
CCc1ccc2oc(-c3ccc(OC)cc3)cc(=Nc3cccc(C(=O)O)c3)c2c1 | -13.4 | 3.5 | -8.1 | i | 0.0 | -16.0
CCCCCCn1c(SCC(=O)OC)nc2c1c(=O)[nH]c(=O)n2C | 82.6* | 1.4 | -6.2 | i | 0.6 | -6.2
O=C1CC(c2ccc3c(c2)OCO3)Sc2nc3ccccc3n21 (stereo not drawn) | 96.8* | 1.5 | 12.9 | i | 0.4 | -12.3
CC12CCC(C(=O)N3CCN(Cc4ccccc4)CC3)(OC1=O)C2(C)C (stereo not drawn) | -9.2 | 0.8 | -2.5 | i | 0.4 | 31.8*
COc1ccccc1N1CCN(C(=O)CSc2ncccc2-c2nc3ccccc3[nH]2)CC1 | 97.6* | -10.8 | 2.9 | i | -4.8 | -11.1
COc1ccc(C)cc1NC(=O)C1CCCN(S(=O)(=O)c2ccc3c(c2)CCCN3C(C)=O)C1 (stereo not drawn) | 31.9 | / | / | / | / | /
CCN1C(=O)C2(Nc3ccccc3-c3nc4ccccc4n32)c2cc(OC)ccc21 (stereo not drawn) | 30.3 | 15.9 | 0.8 | / | 53.5* | -16.1
CCOc1ccc(Nc2nc(N)nc(CSC(=S)N3CCOCC3)n2)cc1 | 33.1 | / | / | i | / | 125.5*
Cc1cccc(C)c1NC(=S)/N=C/N(C)C | 3.5 | 3.7 | 8.3 | i | 1.0 | 91.0*
O=C(COC(=O)/C=C/c1ccc(OC(F)F)cc1)NCCN1C(=O)CSC1=O | 24.1 | 15.1 | 0.8 | i | 0.1 | 45.8*
CN1CCN(c2ccc(NC(=O)c3ccc(Br)o3)cc2)CC1 | 22.2 | / | / | / | / | /
O=C(O)Cn1c2c(c3ccccc31)CSc1ccc(Cl)cc1-2 | 2.5 | / | / | / | / | /
CCn1c(SCC(=O)c2cccs2)nnc1-c1cccs1 | 70.5* | 1.1 | -8.0 | i | 0.0 | 5.4
CCn1c(SCC(=O)NC(C)C)nnc1-c1cccs1 | 18.6 | 0.0 | -5.5 | i | 0.3 | -5.6
CC(=O)c1cc2cc(O)ccc2o1 | 88.9* | -4.5 | -7.3 | i | -5.1 | 3.0
SMILES | PHOSPHO1 block | ABCG2 inh | PKD1 inh | HSV replic up | ABCB1 inh | NCF1 inh
COc1cc(/C=C2\SC(=S)N(Nc3ccccc3)C2=O)ccc1O | -4.0 | -1.5 | 0.9 | ? | 0.1 | -186.0
COc1ccccc1CN(C(=O)CCl)C(C(=O)NC1CCCCC1)c1ccncc1 (stereo not drawn) | -12.0 | 1.2 | -0.6 | i | 0.7 | 43.1*
Cc1nc(C)c(-c2ccnc(/N=C/NO)n2)s1 | 11.7 | / | / | i | / | 6.0
CCSc1cc(C2C(C(=O)OC)=C(C)NC3=C2C(=O)CCC3)c(C)o1 (stereo not drawn) | 101.7* | 2.5 | -11.3 | i | 0.2 | -3.7
Cc1ccc(S(=O)(=O)N2CCN(C(=O)CSc3nnc(C)c(=O)[nH]3)CC2)cc1 | 90.3* | 1.9 | -6.6 | i | 0.3 | -4.1
CC1CCN(C(=S)NCCc2ccccc2)CC1 | 88.1* | 6.5 | -12.0 | i | -0.4 | -4.7

Screening data from PubChem BioAssay.
